# Tests used:
# Tobacco mosaic virus [1] = test: Antiviral activity against Tobacco mosaic virus (TMV) inoculated on whole Nicotiana tabacum leaves followed by smearing with 500 ug/mL compound solution on left side of leaves assessed as viral infection curative effect measured 3 to 4 days post viral infection; assay type: functional
# Summary of the method: (§1)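 Whole same-age growing N. tabacum leaves were dip-inoculated with TMV at 6 × 10^-3 mg/mL, then washed with water and dried. Compound solution was smeared on left half, solvent on right half as control. Local lesions were counted 3–4 d after inoculation, three repetitions per compound. Inhibition % = (control mean lesions − treated mean lesions)/control mean lesions × 100.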
# Tobacco mosaic virus [2] = test: Antiviral activity against Tobacco mosaic virus (TMV) inoculated on 500 ug/mL compound smeared Nicotiana tabacum leaves assessed as protective effect against viral infection measured 3 to 4 days post viral infection; assay type: functional
# Summary of the method: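 Half-leaf assay on same-age growing Nicotiana tabacum leaves: compound solution smeared on left half, solvent on right half as control. After 12 h, leaves scattered with silicon carbide were brush-inoculated with TMV at 6 × 10^-3 mg/mL. Local lesions were counted 3–4 d post-inoculation, three repetitions. Inhibition % = (control mean lesions − treated mean lesions)/control mean lesions × 100.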
# Tobacco mosaic virus [3] = test: Antiviral activity against Tobacco mosaic virus (TMV) pre-treated with 500 ug/mL compound for 30 min followed by inoculation on left side of Nicotiana tabacum leaves assessed as virus inactivation effect measured 3 to 4 days post viral infection; assay type: functional
# Summary of the method: (§2)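 Inactivation assay on N. tabacum leaves, with a solvent–virus mixture inoculated as control. Local lesion numbers were recorded 3–4 d after inoculation, three repetitions per compound. Inhibition % was derived from mean lesion counts relative to control.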
# Tobacco mosaic virus [4] = test: Antiviral activity against Tobacco mosaic virus (TMV) pre-treated with 250 ug/mL compound for 30 min followed by inoculation on left side of Nicotiana tabacum leaves assessed as virus inactivation effect measured 3 to 4 days post viral infection; assay type: functional; summary of the method: as §2
# Tobacco mosaic virus [5] = test: Antiviral activity against Tobacco mosaic virus (TMV) pre-treated with 125 ug/mL compound for 30 min followed by inoculation on left side of Nicotiana tabacum leaves assessed as virus inactivation effect measured 3 to 4 days post viral infection; assay type: functional; summary of the method: as §2
# Tobacco mosaic virus [6] = test: Antiviral activity against Tobacco mosaic virus (TMV) inoculated on whole Nicotiana tabacum leaves followed by smearing with compound solution on left side of leaves assessed as viral infection curative effect measured 3 to 4 days post viral infection; assay type: functional, organism-based; summary of the method: as §1
# Tobacco mosaic virus [7] = test: Antiviral activity against Tobacco mosaic virus (TMV) inoculated on whole Nicotiana tabacum leaves followed by smearing with 125 ug/mL compound solution on left side of leaves assessed as viral infection curative effect measured 3 to 4 days post viral infection; assay type: functional; summary of the method: as §1
# Tobacco mosaic virus [8] = test: Antiviral activity against Tobacco mosaic virus (TMV) inoculated on whole Nicotiana tabacum leaves followed by smearing with 250 ug/mL compound solution on left side of leaves assessed as viral infection curative effect measured 3 to 4 days post viral infection; assay type: functional; summary of the method: as §1
# Tobacco mosaic virus [9] = test: Antiviral activity against Tobacco mosaic virus (TMV) pre-treated with compound for 30 min followed by inoculation on left side of Nicotiana tabacum leaves assessed as virus inactivation effect measured 3 to 4 days post viral infection; assay type: functional, organism-based; summary of the method: as §2
# Tobacco mosaic virus [10] = test: Antiviral activity against Tobacco mosaic virus (TMV) pre-treated with 62.5 ug/mL compound for 30 min followed by inoculation on left side of Nicotiana tabacum leaves assessed as virus inactivation effect measured 3 to 4 days post viral infection; assay type: functional; summary of the method: as §2
Structure (SMILES),Activity (Tobacco mosaic virus [1]) [%],Activity (Tobacco mosaic virus [2]) [%],Activity (Tobacco mosaic virus [3]) [%],Activity (Tobacco mosaic virus [4]) [%],Activity (Tobacco mosaic virus [5]) [%],EC50 (Tobacco mosaic virus [6]) [µg/mL],Activity (Tobacco mosaic virus [7]) [%],Activity (Tobacco mosaic virus [8]) [%],EC50 (Tobacco mosaic virus [9]) [µg/mL],Activity (Tobacco mosaic virus [10]) [%]
CCOP(=O)(OCC)C(NC(=O)c1cccc(F)c1)c1ccccc1F (configuration not stated),6.2,41,70.7,,,,,,,
CCOP(=O)(OCC)C(NC(=O)c1ccccc1C(F)(F)F)c1ccccc1F (configuration not stated),2.1,39.2,62.2,,,,,,,
CCOP(=O)(OCC)C(NC(=O)c1ccccc1Cl)c1ccccc1F (configuration not stated),19.7,40.9,39,,,,,,,
CCOP(=O)(OCC)C(NC(=O)/C=C/c1ccccc1)c1ccccc1F (configuration not stated),22.4,39,51.5,,,,,,,
CCOP(=O)(OCC)C(NC(=O)c1cc(OC)c(OC)c(OC)c1)c1ccccc1F (configuration not stated),17.1,41.2,33.7,,,,,,,
CCOP(=O)(OCC)C(NC(=O)c1ccccc1F)c1ccccc1F (configuration not stated),20.8,50,80,,,,,,,
CCOP(=O)(OCC)C(NC(=O)/C=C/c1ccccc1)c1ccccc1 (configuration not stated) [(E)-DIETHYL CINNAMAMIDO(PHENYL)METHYLPHOSPHONATE],50,58.7,88.2,79.9,61.2,439,32.3,39.9,65.2,49.1
CCOP(=O)(OCC)C(NC(=O)c1ccccc1)c1ccccc1F (configuration not stated) [DIETHYL BENZAMIDO(2-FLUOROPHENYL)METHYLPHOSPHONATE],32.2,43.1,70,,,,,,,
CCOP(=O)(OCC)C(NC(=O)c1ccccc1)c1ccccc1 (configuration not stated) [DIETHYL BENZAMIDO(PHENYL)METHYLPHOSPHONATE],8.7,39.1,42.4,,,,,,,
CCOP(=O)(OCC)C(NC(=O)c1ccccc1C(F)(F)F)c1ccccc1 (configuration not stated) [DIETHYL PHENYL(2-(TRIFLUOROMETHYL)BENZAMIDO)METHYLPHOSPHONATE],2.4,41.1,45.3,,,,,,,
"CCOP(=O)(OCC)C(NC(=O)c1cc(OC)c(OC)c(OC)c1)c1ccccc1 (configuration not stated) [DIETHYL PHENYL(3,4,5-TRIMETHOXYBENZAMIDO)METHYLPHOSPHONATE]",35.6,42,45.6,,,,,,,
CCOP(=O)(OCC)C(NC(=O)c1ccccc1Cl)c1ccccc1 (configuration not stated) [DIETHYL(2-CHLOROBENZAMIDO)(PHENYL)METHYLPHOSPHONATE],19,58,90.6,82.2,60.9,,,,60,59
CCOP(=O)(OCC)C(NC(=O)c1ccccc1F)c1ccccc1 (configuration not stated) [DIETHYL(2-FLUOROBENZAMIDO)(PHENYL)METHYLPHOSPHONATE],53.6,42,78,70.9,47.2,256,34,49,119,36.7
CCOP(=O)(OCC)C(NC(=O)c1cccc(F)c1)c1ccccc1 (configuration not stated) [DIETHYL(3-FLUOROBENZAMIDO)(PHENYL)METHYLPHOSPHONATE],24.6,56,82.1,,,,,,,
CCOP(=O)(OCC)C(NC(=O)c1ccc(F)cc1)c1ccccc1 (configuration not stated) [DIETHYL(4-FLUOROBENZAMIDO)(PHENYL)METHYLPHOSPHONATE],19.2,65.7,99.1,100,76.1,,,,54.8,70
CCCOP(=O)(OCCC)C(NC(=O)c1ccccc1)c1ccccc1 (configuration not stated) [DIPROPYL BENZAMIDO(PHENYL)METHYLPHOSPHONATE],42,49.9,78.9,51,23,560,14,23.9,279,10
CCCOP(=O)(OCCC)C(NC(=O)c1ccccc1C(F)(F)F)c1ccccc1 (configuration not stated) [DIPROPYL PHENYL(2-(TRIFLUOROMETHYL)BENZAMIDO)METHYLPHOSPHONATE],53.7,44,80,60,39.2,422,31.6,38,199,31.2
"CCCOP(=O)(OCCC)C(NC(=O)c1cc(OC)c(OC)c(OC)c1)c1ccccc1 (configuration not stated) [DIPROPYL PHENYL(3,4,5-TRIMETHOXYBENZAMIDO)METHYLPHOSPHONATE]",55,58.8,83.4,61,30.3,250,40.9,50.6,210,28.8
CCCOP(=O)(OCCC)C(NC(=O)c1cccc(F)c1)c1ccccc1 (configuration not stated) [DIPROPYL(3-FLUOROBENZAMIDO)(PHENYL)METHYLPHOSPHONATE],43,50.9,86.6,65,46,546,12.9,21,150,40.1
CNCC(=O)N[C@@H](CO)C(=O)N[C@H]1[C@H](O)[C@@H](O)[C@H](n2ccc(N)nc2=O)O[C@@H]1C(N)=O [NINGNANMYCIN],55.4,60.2,100,100,78.4,246,40.9,51,55.6,69
